Experimental data from different studies.
Compare with care: the assays were run in different laboratories.
Target: Eukaryotic translation initiation factor 2-alpha kinase 1 (EIF2AK1, Homo sapiens, UniProt Q9BQI3)

SMILES | observed | method | concentration | remaining binding [%]
CS(=O)(=O)N1CCCC(NC(=O)[C@H](CCC2CCCCC2)NC(=O)c2ccc(CNC(=O)c3cnc4ccccn34)cc2)C1 (stereo partly shown) | cell-free assay | competition with immobilised ligand | 0.1 µM | 91
O=C(NCC1CCOCC1)c1n[nH]cc1NC(=O)c1c(F)cccc1F | binding | competition with immobilised ligand | 1 µM | 87
CN(c1nccc(-c2cnn3ncccc23)n1)C1CC1 | binding |  | 1 µM | 100
O=C(NCc1ncc(C(F)(F)F)cc1Cl)c1ccc2c(c1)C1(CCS(=O)(=O)CC1)[C@H](C1CC1)N2S(=O)(=O)c1ccc(F)cc1 | cell-free assay | competition with immobilised ligand | 1 µM | 86
COc1ccnn2ncc(-c3ccnc(N(C)C)n3)c12 | binding |  | 1 µM | 95
CNC(=O)[C@@H]1CC[C@@H](n2c(-c3ccc4cnccc4c3)nc3ccc(C(=O)NCc4cccc(C(N)=O)c4)cc32)C1 | binding | competition with immobilised ligand | 1 µM | 100
Cc1cnn2ncc(-c3ccnc(N(C)C)n3)c2c1 | binding |  | 1 µM | 84
COc1ncc2cc3ccccc3nc2c1C#N | cell-free assay | competition with immobilised ligand | 5 µM | 100
C[C@@H](c1cccc(C#N)c1)n1cc(Cl)cc(C(N)=O)c1=N | cell-free assay | competition with immobilised ligand | 1 µM | 95
Cc1cnc(Nc2ccc(C(=O)N3CCC(N4CCCC4)CC3)cc2)nc1-c1cc2ccccc2s1 | binding | competition with immobilised ligand | 1 µM | 100
FC(F)(F)c1ccc2c(c1)nc(-c1cccnc1)n2C1CC1 | cell-free assay | competition with immobilised ligand | 1 µM | 100
C[C@@H]1CCN(c2nccc(-c3cnn4ncccc34)n2)C1 | binding |  | 1 µM | 79
COc1cnc(Nc2cccc(S(N)(=O)=O)c2)nc1N1CCN(c2ccccc2)C(=O)C1 | binding | competition with immobilised ligand | 1 µM | 89
CN(CCCC(F)(F)F)c1nccc(-c2cnn3ncccc23)n1 | binding |  | 1 µM | 100
CS(=O)(=O)c1cc(C2(NC(=O)c3cncc4c3cnn4-c3ccc(F)cc3)CC2)ccn1 | cell-free assay | competition with immobilised ligand | 1 µM | 73
O=C(c1ccc(Nc2ncc(Cl)c(-c3cc4ccccc4s3)n2)cc1)N1CCC(N2CCCC2)CC1 | binding | competition with immobilised ligand | 1 µM | 90
c1cncc(-c2cccc(Nc3nccc(NC4CCCCC4)n3)c2)c1 | binding | competition with immobilised ligand | 10 µM | 87
C=CC(=O)N1CCC(C(=O)NCC(=O)N2CCN(c3nc(-c4cnc(N)nc4C(F)F)nc(N4CCOCC4)n3)CC2)CC1 | binding | competition with immobilised ligand | 1 µM | 94
Nc1cnc(N2CCc3cc(S(=O)(=O)Nc4c(F)cc(Cl)cc4F)cc(N4CCCC4=O)c32)nc1 | cell-free assay | competition with immobilised ligand | 1 µM | 94
O=C(NCCCN1CCOCC1)c1ccc(Nc2nccc(-c3cc4ccccc4s3)n2)cc1 | binding | competition with immobilised ligand | 1 µM | 100
CC(=O)C1=C(C)N(c2cccc(C(F)(F)F)c2)C(=O)N[C@@H]1c1ccc(C#N)nc1 | cell-free assay | competition with immobilised ligand | 1 µM | 100
CC1CCCN1c1nccc(-c2cnn3ncccc23)n1 (stereo not shown) | binding |  | 1 µM | 100
